# Measured values collected from several papers.
# Each line is one published result; the experiments were not run side by side.
# Target: Serine/threonine-protein kinase TAO2 (TAOK2, Homo sapiens, UniProt Q9UL54)
# One construct used (Q9UL54 1-1235): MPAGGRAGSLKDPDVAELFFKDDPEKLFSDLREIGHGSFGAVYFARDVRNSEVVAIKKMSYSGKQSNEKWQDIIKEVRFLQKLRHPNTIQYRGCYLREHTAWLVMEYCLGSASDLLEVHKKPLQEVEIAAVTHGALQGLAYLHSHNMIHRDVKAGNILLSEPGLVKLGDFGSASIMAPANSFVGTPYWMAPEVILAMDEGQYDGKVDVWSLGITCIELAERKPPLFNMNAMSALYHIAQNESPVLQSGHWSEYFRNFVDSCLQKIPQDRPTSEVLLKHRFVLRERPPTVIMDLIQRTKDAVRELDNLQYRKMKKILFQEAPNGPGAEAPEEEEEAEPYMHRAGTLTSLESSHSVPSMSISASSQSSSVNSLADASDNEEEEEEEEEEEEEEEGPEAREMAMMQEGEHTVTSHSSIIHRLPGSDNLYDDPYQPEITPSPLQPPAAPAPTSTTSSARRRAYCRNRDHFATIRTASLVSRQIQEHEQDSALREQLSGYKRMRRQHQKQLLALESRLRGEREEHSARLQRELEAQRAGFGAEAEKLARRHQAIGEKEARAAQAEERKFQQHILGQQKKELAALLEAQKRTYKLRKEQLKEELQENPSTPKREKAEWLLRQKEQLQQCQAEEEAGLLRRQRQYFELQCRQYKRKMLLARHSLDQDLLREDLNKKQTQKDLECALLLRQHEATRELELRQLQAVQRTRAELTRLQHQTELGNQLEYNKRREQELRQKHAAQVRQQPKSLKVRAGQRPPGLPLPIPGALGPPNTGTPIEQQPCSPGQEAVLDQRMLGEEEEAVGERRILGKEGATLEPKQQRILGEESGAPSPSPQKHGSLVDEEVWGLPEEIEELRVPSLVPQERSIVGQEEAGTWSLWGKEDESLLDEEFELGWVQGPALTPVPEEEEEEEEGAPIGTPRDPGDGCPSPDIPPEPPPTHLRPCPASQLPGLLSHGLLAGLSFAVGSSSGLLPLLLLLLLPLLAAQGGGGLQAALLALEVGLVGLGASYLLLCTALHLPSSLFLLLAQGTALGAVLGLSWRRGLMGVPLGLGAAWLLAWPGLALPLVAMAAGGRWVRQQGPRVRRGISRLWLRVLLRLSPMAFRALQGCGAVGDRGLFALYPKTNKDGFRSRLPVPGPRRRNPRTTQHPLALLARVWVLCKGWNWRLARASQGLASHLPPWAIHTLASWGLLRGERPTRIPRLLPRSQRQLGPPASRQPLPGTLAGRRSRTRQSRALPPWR
SMILES,observed,mode,method,concentration,quantity,result
CCCCNc1ncc2c(-c3ccc(F)cc3)nn(C[C@H]3CC[C@H](N)CC3)c2n1,target engagement in cells,inhibitor,chemoproteomics,20 mM,inhibition,24.3%
COc1cccc(CNC(=O)c2nc3scc(COCc4ccc(C(=O)O)cc4)c3c(=O)[nH]2)c1,cell-free assay,,competition with immobilised ligand,1 µM,remaining binding,59.8%
O=[N+]([O-])c1cccc2[nH]c(CNc3nc(N4CCOCC4)nc4c3ncn4-c3ccsc3)nc12,binding,,competition with immobilised ligand,10 µM,binding vs control,84%
O=C(NS(=O)(=O)c1ccc(NCC2CCOCC2)c([N+](=O)[O-])c1)c1ccc(N2CCN(Cc3ccc(C(F)(F)F)cc3-c3ccc(Cl)cc3)CC2)cc1Oc1cnc2[nH]ccc2c1,cell-free assay,,competition with immobilised ligand,1 µM,remaining binding,82%
CCN(CC)CCNC(=O)c1c(C)[nH]c(/C=C2\C(=O)Nc3ccc(F)cc32)c1C,enzyme activity,inhibitor,,0.3 µM,inhibition,-3%
CC(C)(C)c1nc(-c2cccc(NS(=O)(=O)c3c(F)cccc3F)c2F)c(-c2ccnc(N)n2)s1,enzyme activity,inhibitor,radiometric,1 µM,remaining activity,35%
CCCOc1ccc([C@H]2[C@H](C(=O)O)[C@@H](c3ccc4c(c3)OCO4)CN2CC(=O)Nc2c(CC)cccc2CC)cc1,cell-free assay,,competition with immobilised ligand,1 µM,remaining binding,74%
CNC(=O)c1cc(Oc2ccc(NC(=O)Nc3ccc(Cl)c(C(F)(F)F)c3)cc2)ccn1,enzyme activity,inhibitor,,10 µM,inhibition,102%
COc1cc(Cl)c(C(=O)N[C@@H](CN[C@H]2CC[C@@H](N)CC2)Cc2ccc(C#N)cc2)cc1-c1ccc(CN[C@H](C)c2ccc(C)cc2)o1,enzyme activity,inhibitor,,1 µM,remaining activity,96%
O=C(N1CCS(=O)(=O)CC1)N1C[C@H](c2ccc(OC(F)(F)F)cc2)C[C@H](c2nc(C3CC3)no2)C1,cell-free assay,,competition with immobilised ligand,1 µM,remaining binding,100%
C[C@@H]1CCN(c2nccc(-c3cnn4ncccc34)n2)C1,binding,,,1 µM,remaining binding,75%
Cc1cnc(NC2CCOCC2)nc1-n1cnc(C(=O)NC(CN)c2cc(F)cc(Cl)c2)c1 (stereo not drawn),enzyme activity,inhibitor,radiometric,1 µM,remaining activity,88%
Cc1ccc(Nc2nccc(N(C)c3ccc4c(C)n(C)nc4c3)n2)cc1S(N)(=O)=O,enzyme activity,inhibitor,,0.3 µM,inhibition,43%
CN1CC(Oc2cnc(C#N)cc2-c2ccn3nc(NC(=O)C4CC4)cc3c2)C1,enzyme activity,inhibitor,,1 µM,inhibition,0%
CN(C)c1ncnc(-c2ccc3nc(Nc4cc(CN5CCN(C(=O)CC(F)(F)F)CC5)ccn4)[nH]c3c2)c1Cl,cell-free assay,,competition with immobilised ligand,1 µM,remaining binding,80%
CCCS(=O)(=O)Nc1ccc(F)c(C(=O)c2c[nH]c3ncc(-c4ccc(Cl)cc4)cc23)c1F,enzyme activity,inhibitor,,1 µM,inhibition,< 10%
Cc1cc(NC(=O)c2cccc3cc(-c4cccc5[nH]nc(N)c45)ccc23)ccc1F,enzyme activity,inhibitor,,0.1 µM,activity vs control,86%
COc1cc(-c2cc(-c3ccc(N4CCNCC4)cc3)cnc2C)cc(OC)c1OC,enzyme activity,inhibitor,,0.1 µM,inhibition,2%
